Measured values: ChEMBL document CHEMBL4311931, “Controlling cellular distribution of drugs with permeability modifying moieties” (Medchemcomm, 2019)

Columns and labels:
[1] = biological target: T1, 5-hydroxytryptamine receptor 1A (Homo sapiens) (UniProt P08908); test: Displacement of [3H]-OH-DPAT from human recombinant 5-HT1A receptor measured after 60 mins by scintillation counter method relative to parent compound
T1 sequence (whole entry): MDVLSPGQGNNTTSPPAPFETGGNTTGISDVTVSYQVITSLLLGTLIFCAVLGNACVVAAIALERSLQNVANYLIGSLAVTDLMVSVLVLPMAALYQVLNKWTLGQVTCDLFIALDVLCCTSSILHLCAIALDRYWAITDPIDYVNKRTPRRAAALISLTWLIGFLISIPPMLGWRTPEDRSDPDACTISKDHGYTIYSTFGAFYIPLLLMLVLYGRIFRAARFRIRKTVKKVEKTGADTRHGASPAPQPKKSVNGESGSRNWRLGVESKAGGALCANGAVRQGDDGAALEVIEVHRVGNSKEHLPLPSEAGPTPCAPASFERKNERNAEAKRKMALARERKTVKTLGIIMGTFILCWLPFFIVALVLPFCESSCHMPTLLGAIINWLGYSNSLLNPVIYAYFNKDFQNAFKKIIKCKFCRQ

[2] = biological target: T2, 5-hydroxytryptamine receptor 1A (Homo sapiens, UniProt P08908); test: Antagonist activity at human 5HT1A expressed in BAF3 cells by fluorimetry analysis; assay type: cell-based
T2 sequence (P08908 whole entry): T1 sequence (whole entry)

[3] = biological target: T3, Beta-2 adrenergic receptor (Homo sapiens, UniProt P07550); test: Antagonist activity at human recombinant beta2 adrenoreceptor expressed in CHOK1 cells incubated for 30 mins by HTRF; assay type: cell-based
Target sequence in this assay (P07550 whole entry): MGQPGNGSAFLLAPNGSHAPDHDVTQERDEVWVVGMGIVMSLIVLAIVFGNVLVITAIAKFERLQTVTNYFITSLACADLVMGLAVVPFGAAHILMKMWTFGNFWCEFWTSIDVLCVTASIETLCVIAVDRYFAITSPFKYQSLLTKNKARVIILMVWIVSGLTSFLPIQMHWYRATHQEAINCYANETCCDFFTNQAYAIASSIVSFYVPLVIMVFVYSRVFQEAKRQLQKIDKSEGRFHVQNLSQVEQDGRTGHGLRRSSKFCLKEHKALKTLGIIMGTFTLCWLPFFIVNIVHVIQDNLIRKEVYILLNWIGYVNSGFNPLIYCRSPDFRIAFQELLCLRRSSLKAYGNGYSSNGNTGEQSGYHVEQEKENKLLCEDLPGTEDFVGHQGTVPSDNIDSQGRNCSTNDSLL

[4] = biological target: T2, 5-hydroxytryptamine receptor 1A; test: Displacement of [3H]-OH-DPAT from human recombinant 5-HT1A receptor measured after 60 mins by scintillation counter method
[5] = biological target: T3, Beta-2 adrenergic receptor; test: Displacement of [3H](-)CGP 12177 from human recombinant beta2 adrenoceptor after 120 mins by scintillation counting method relative to parent compound
Target sequence in this assay (P07550 whole entry, looked up): as the sequence (P07550 whole entry) above

[6] = biological target: T3, Beta-2 adrenergic receptor; test: Displacement of [3H](-)CGP 12177 from human recombinant beta2 adrenoceptor after 120 mins by scintillation counting method
Target sequence in this assay (P07550 whole entry): as above

[7] = biological target: T3, Beta-2 adrenergic receptor; test: Antagonist activity at human recombinant beta2 adrenoreceptor expressed in CHOK1 cells incubated for 30 mins by HTRF relative to parent compound; assay type: cell-based
Target sequence in this assay (P07550 whole entry, looked up): as the sequence (P07550 whole entry) above

DLD-1 [8] = test: cells; settings: Homo sapiens
DLD-1 [9] = test: cells; settings: Homo sapiens; remark: listed apart in the source
[10] = Permeability of compound in 5% DMSO after 7 hrs by PAMPA; assay type: ADME; settings: read-out: permeability
PC-3 = test: Antiproliferative activity against human PC3 cells assessed as reduction in cell viability by Celltiter-Glo assay; assay type: functional, cell-based
How it was run: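 PC3 cells from ATCC, authenticated by STR analysis. Viability was read by CellTiter-Glo, and cell EC50 is the geometric mean of at least two duplicate runs.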

[11] = biological target: T4, Nicotinamide phosphoribosyltransferase (Homo sapiens, UniProt P43490); test: Displacement of fluorescent labelled OG488 from human full length FLAG-tagged NAMPT (1 to 491 residues) expressed in HEK293-6E cells in absence of PRPP by TR-FRET assay; assay type: cell-based
T4 sequence (P43490 whole entry, the tested form may be a part): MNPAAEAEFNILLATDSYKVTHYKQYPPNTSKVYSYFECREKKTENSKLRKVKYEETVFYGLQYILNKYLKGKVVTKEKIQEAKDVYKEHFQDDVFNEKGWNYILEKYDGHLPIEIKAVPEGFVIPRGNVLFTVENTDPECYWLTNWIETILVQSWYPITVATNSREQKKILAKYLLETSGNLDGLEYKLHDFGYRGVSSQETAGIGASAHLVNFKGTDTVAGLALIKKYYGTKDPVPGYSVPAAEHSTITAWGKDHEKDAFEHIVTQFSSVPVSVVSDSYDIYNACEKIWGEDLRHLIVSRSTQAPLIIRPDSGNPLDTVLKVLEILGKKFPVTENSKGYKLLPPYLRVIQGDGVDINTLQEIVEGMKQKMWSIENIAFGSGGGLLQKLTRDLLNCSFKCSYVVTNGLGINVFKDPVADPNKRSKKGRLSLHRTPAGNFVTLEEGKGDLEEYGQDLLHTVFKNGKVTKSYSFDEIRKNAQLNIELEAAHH

[12] = biological target: T4, Nicotinamide phosphoribosyltransferase; test: Displacement of fluorescent labelled OG488 from human full length FLAG-tagged NAMPT (1 to 491 residues) expressed in HEK293-6E cells in presence of PRPP by TR-FRET assay; assay type: cell-based
K562 = test: Antiproliferative activity against human K562 cells assessed as reduction in cell viability by measuring ATP level incubated for 3 days by Celltiter-Glo assay; assay type: functional, cell-based; settings: K562, 72 h
How it was run: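 K562 cells grown in RPMI 1640 with 50 mM HEPES and 10% FBS at 37 °C in 5% CO2, then plated at 20 000 cells per well. Compounds were log-serially diluted in DMSO, then in RPMI, to final concentrations of 10 000 nM to 0.01 nM. Cells were exposed for 3 days, and total intracellular ATP was read by CellTiter-Glo. IC50 is the geometric mean of at least two duplicate runs.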

## C=CCc1ccccc1OCC(O)CNCCOCCOCCOCCOCCN (configuration not stated)
[1]
  fold change (FC): 1.66
[2]
  IC50: > 1000 nM
[3]
  IC50: 100 nM
[4]
  Ki: 35.8 nM
[5]
  fold change (FC): 20.6
[6]
  Ki: 10.3 nM
[7]
  fold change (FC): 30.3

## CC(C)(C)OC(=O)NCCOCCOCC(=O)N1CCN(C(=O)c2cc(Cc3n[nH]c(=O)c4ccccc34)ccc2F)CC1
DLD-1 [8]
  EC50: 700 nM
DLD-1 [9]
  EC50: > 100000 nM

## C=CCc1ccccc1OCC(O)CNCCOCCOCCOCCOCCNC(=O)C1C(C(=O)O)C(C(=O)O)C1C(=O)O (configuration not stated)
[1]
  fold change (FC): 82.4
[2]
  IC50: > 1000 nM
[3]
  IC50: > 1000 nM
[4]
  Ki: 1780 nM
[5]
  fold change (FC): 1024
[6]
  Ki: 512 nM
[7]
  fold change (FC): 303
[10]
  Papp at 7 h: 0.0012 ×10⁻⁶ cm/s

## O=C(/C=C/c1cccnc1)NCCCCC1CCN(C(=O)c2cccc(CNC(=O)COCCOCCNC(=O)CS(=O)(=O)O)c2)CC1
PC-3
  IC50: 7230 nM
[11]
  Ki: 285 nM
[12]
  Ki: 7.9 nM

## O=C(/C=C/c1cccnc1)NCCCCC1CCN(C(=O)c2cccc(CNC(=O)COCCOCCNC(=O)C3C(C(=O)O)C(C(=O)O)C3C(=O)O)c2)CC1 (configuration not stated)
PC-3
  IC50: 7330 nM
[11]
  Ki: 359 nM
[12]
  Ki: 5.9 nM

## CC(C)NCC(O)COc1ccccc1CCCSCC(=O)NCCOCCOCCNC(=O)C1C(C(=O)O)C(C(=O)O)C1C(=O)O (configuration not stated)
[1]
  fold change (FC): 35.2
[2]
  IC50: > 10000 nM
[3]
  IC50: 380 nM
[4]
  Ki: 1720 nM
[5]
  fold change (FC): 24.6
[6]
  Ki: 78.6 nM
[7]
  fold change (FC): 5.27

## Cc1nn(C)cc1-c1ccc2cc(CCN3CCC[C@H]3C)ccc2n1
[10]
  Papp at 7 h: 1.13 ×10⁻⁶ cm/s

## Cc1nc(Nc2ncc(C(=O)Nc3c(C)cccc3Cl)s2)cc(N2CCN(CCOCCOCCNC(=O)OC(C)(C)C)CC2)n1
K562
  IC50: 1.64 nM
[10]
  Papp at 7 h: 0.0065 ×10⁻⁶ cm/s

## C=CCc1ccccc1OCC(O)CNC(C)C (configuration not stated) [ALPRENOLOL]
[2]
  IC50: 630 nM
[4]
  Ki: 21.6 nM
[10]
  Papp at 7 h: 10.9 ×10⁻⁶ cm/s

## Cc1sc2c(c1C)C(c1ccc(Cl)cc1)=N[C@@H](CC(=O)OC(C)(C)C)c1nnc(C)n1-2
[10]
  Papp at 7 h: 2.24 ×10⁻⁶ cm/s

## O=C(O)C1C(C(=O)O)C(C(=O)NCCOCCOCC(=O)N2CCN(C(=O)c3cc(Cc4n[nH]c(=O)c5ccccc45)ccc3F)CC2)C1C(=O)O (configuration not stated)
DLD-1 [8]
  EC50: 7800 nM
DLD-1 [9]
  EC50: > 100000 nM

## CC(C)NCC(O)COc1ccccc1CCCSCC(=O)NCCOCCOCCNC(=O)CCCCCC1(C)C(/C=C/C=C/C=C2/N(CCCS(=O)(=O)O)c3ccc(S(=O)(=O)O)cc3C2(C)C)=[N+](CCCS(=O)(=O)[O-])c2ccc(S(=O)(=O)O)cc21 (configuration not stated)
[1]
  fold change (FC): 18.9
[2]
  IC50: > 10000 nM
[3]
  IC50: 96 nM
[4]
  Ki: 925 nM
[5]
  fold change (FC): 1.73
[6]
  Ki: 26 nM
[7]
  fold change (FC): 1.33

## CC1(CCCCCC(=O)NCCOCCOCC(=O)NCc2cccc(C(=O)N3CCC(CCCCNC(=O)/C=C/c4cccnc4)CC3)c2)C(/C=C/C=C/C=C2/N(CCCS(=O)(=O)O)c3ccc(S(=O)(=O)O)cc3C2(C)C)=[N+](CCCS(=O)(=O)[O-])c2ccc(S(=O)(=O)O)cc21 (configuration not stated)
PC-3
  IC50: 197 nM
[11]
  Ki: 141 nM
[12]
  Ki: 1.3 nM

## CC(C)NCC(O)COc1ccccc1CCCSCC(=O)NCCOCCOCCNC(=O)OC(C)(C)C (configuration not stated)
[1]
  fold change (FC): 0.871
[2]
  IC50: 640 nM
[3]
  IC50: 22 nM
[4]
  Ki: 48.9 nM
[5]
  fold change (FC): 0.21
[6]
  Ki: 3.2 nM
[7]
  fold change (FC): 0.31
[10]
  Papp at 7 h: 0.0189 ×10⁻⁶ cm/s

## Cc1nc(Nc2ncc(C(=O)Nc3c(C)cccc3Cl)s2)cc(N2CCNCC2)n1
[10]
  Papp at 7 h: 0.0371 ×10⁻⁶ cm/s

## C=CCc1ccccc1OCC(O)CNCCOCCOCCOCCOCCNC(=O)OC(C)(C)C (configuration not stated)
[1]
  fold change (FC): 1.12
[2]
  IC50: > 1000 nM
[3]
  IC50: 6.9 nM
[4]
  Ki: 24.1 nM
[5]
  fold change (FC): 7.4
[6]
  Ki: 3.7 nM
[7]
  fold change (FC): 2.09

## Cc1nc(Nc2ncc(C(=O)Nc3c(C)cccc3Cl)s2)cc(N2CCN(CCO)CC2)n1.O [DASATINIB]
K562
  IC50: 0.638 nM
[10]
  Papp at 7 h: 1.49 ×10⁻⁶ cm/s
